Measured values: ChEMBL document CHEMBL1142459, “Design and synthesis of a novel series of pyranonaphthoquinones as topoisomerase II catalytic inhibitors” (J Med Chem, 2008)
Activity calls are given as the source filed them. The rule behind the calls is not given here.

Columns and labels:
[1] = target: DNA topoisomerase 2-alpha (Homo sapiens) (UniProt P11388); experiment: Inhibition of human topoisomerase 2 alpha-mediated bacterial plasmid DNA relaxation assessed as pRYG negative supercoiled form added 100 uM after relaxation
Nucleic Acid = experiment: DNA intercalative activity assessed retardation in migration of negatively supercoiled small circular Escherichia coli pBSKS in agarose gel electrophoresis at 100 uM; type: nucleic-acid assay
Method in brief: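 250 ng negatively supercoiled pBSKS incubated 10 min at 37 °C with compound at 100 µM in 1% (v/v) DMSO; ethidium bromide 1 µg/mL as intercalator control. Run on 1% agarose in 1× TBE without ethidium bromide at 0.5 V/cm (low field); retardation of migration scored.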

[2] = target: DNA topoisomerase 2-alpha (Homo sapiens) (UniProt P11388); experiment: Inhibition of human topoisomerase 2 alpha-mediated Crithidia fasciculate kDNA decatenation at 100 uM
[3] = target: DNA topoisomerase 2-alpha (Homo sapiens) (UniProt P11388); experiment: Inhibition of human topoisomerase 2 alpha-mediated bacterial plasmid DNA relaxation assessed as pRYG negative supercoiled form at 100 uM

Sequence of DNA topoisomerase 2-alpha (Homo sapiens) (P11388 whole entry): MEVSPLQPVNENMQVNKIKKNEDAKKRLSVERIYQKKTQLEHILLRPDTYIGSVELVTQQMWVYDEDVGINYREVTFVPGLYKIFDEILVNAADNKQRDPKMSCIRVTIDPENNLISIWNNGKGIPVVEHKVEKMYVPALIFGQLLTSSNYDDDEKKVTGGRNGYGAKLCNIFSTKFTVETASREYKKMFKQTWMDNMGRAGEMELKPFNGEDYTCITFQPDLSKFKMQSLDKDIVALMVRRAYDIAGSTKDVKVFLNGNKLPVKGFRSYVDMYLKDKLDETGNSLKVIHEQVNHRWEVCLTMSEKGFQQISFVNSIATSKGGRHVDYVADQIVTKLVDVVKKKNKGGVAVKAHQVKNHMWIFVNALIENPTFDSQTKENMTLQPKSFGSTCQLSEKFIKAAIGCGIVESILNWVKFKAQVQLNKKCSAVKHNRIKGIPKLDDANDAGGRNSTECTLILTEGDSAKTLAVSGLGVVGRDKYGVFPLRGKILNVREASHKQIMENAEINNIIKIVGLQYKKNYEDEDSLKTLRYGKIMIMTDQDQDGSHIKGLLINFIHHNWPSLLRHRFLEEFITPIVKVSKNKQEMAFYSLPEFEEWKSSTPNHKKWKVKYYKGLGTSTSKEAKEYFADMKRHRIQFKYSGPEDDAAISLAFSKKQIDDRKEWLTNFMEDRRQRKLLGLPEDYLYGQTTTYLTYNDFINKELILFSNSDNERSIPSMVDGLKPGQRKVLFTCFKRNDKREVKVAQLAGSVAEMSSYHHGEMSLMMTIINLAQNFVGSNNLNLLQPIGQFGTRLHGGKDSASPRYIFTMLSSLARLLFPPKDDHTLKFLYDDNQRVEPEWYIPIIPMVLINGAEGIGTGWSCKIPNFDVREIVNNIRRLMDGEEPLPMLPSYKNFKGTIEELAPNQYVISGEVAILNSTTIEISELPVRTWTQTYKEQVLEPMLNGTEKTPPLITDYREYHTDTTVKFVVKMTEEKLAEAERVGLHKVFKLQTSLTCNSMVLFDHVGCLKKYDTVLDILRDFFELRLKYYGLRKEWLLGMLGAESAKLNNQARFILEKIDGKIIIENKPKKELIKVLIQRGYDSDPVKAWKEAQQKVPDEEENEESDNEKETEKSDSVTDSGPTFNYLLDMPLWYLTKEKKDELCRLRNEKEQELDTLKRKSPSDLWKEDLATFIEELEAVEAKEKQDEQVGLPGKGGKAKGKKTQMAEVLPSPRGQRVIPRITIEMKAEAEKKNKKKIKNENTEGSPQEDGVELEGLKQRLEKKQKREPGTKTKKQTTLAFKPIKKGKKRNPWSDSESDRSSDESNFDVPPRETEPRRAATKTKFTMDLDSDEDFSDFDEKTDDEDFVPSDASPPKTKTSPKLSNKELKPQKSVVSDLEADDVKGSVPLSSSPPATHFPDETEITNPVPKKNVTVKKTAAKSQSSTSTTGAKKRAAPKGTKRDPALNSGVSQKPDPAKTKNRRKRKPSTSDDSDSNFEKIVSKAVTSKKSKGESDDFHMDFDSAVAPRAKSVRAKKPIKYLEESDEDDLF

Row | Compound | Activity [1] | Activity (Nucleic Acid) | Activity [2] | Activity [3]
1 | CC1(C)OC2=C(C(=O)c3ccccc3C2=O)[C@H]2c3cc(Br)cc(Br)c3OC[C@H]21 | inactive | inactive | Active | Active
2 | COc1ccc2c(c1)OC[C@H]1[C@@H]2C2=C(OC1(C)C)c1ccccc1C(=O)C2=O | inactive | inactive | Active | Active
3 | CC1(C)OC2=C(C(=O)C(=O)c3ccccc32)[C@@H]2c3cc(Br)ccc3OC[C@@H]21 | inactive | inactive | Active | Active
4 | Cc1c2ccncc2c(C)c2c1[nH]c1ccccc12 | inactive | Active |  | Active
5 | CC1(C)OC2=C(C(=O)c3ccccc3C2=O)[C@H]2c3c(ccc4ccccc34)OC[C@H]21 | inactive | inactive | inactive | inactive
6 | CC[n+]1c(-c2ccccc2)c2cc(N)ccc2c2ccc(N)cc21 |  | Active |  | 
7 | CC1(C)OC2=C(C(=O)C(=O)c3ccccc32)[C@@H]2c3c(ccc4ccccc34)OC[C@@H]21 | inactive | inactive | Active | Active
8 | C[C@@H]1CC[C@@H]2[C@@H](C1)C1=C(OC2(C)C)C(=O)c2ccccc2C1=O | inactive | inactive | inactive | inactive
9 | C[C@@H]1CC[C@H]2[C@H]1C1=C(OC2(C)C)C(=O)c2ccccc2C1=O | inactive | inactive | inactive | inactive
10 | C[C@H]1CC[C@H]2[C@H](C1)C1=C(OC2(C)C)c2ccccc2C(=O)C1=O | inactive | inactive | inactive | inactive
11 | COc1ccc2c(c1)OC[C@@H]1[C@H]2C2=C(OC1(C)C)C(=O)c1ccccc1C2=O | inactive | inactive | Active | Active
12 | CC1(C)OC2=C(C(=O)c3ccccc3C2=O)[C@H]2c3cc(Br)ccc3OC[C@H]21 | inactive | inactive | Active | Active
13 | COc1cc([C@@H]2c3cc4c(cc3[C@@H](O[C@@H]3O[C@@H]5CO[C@@H](C)O[C@H]5[C@H](O)[C@H]3O)[C@H]3COC(=O)[C@H]23)OCO4)cc(OC)c1O | Active | inactive |  | inactive
14 | C[C@H]1CC[C@@H]2[C@@H]1C1=C(OC2(C)C)c2ccccc2C(=O)C1=O | inactive | inactive | inactive | inactive
